Experimental findings from ChEMBL document CHEMBL3525931, “Stereoselective interaction of pantoprazole with ABCG2. II. In vitro flux analysis” (Drug Metab Dispos, 2012) are described below.

The data set addresses T1, Broad substrate specificity ATP-binding cassette transporter ABCG2 (Rattus norvegicus, UniProt Q80W57).
T1 sequence (Q80W57 whole entry): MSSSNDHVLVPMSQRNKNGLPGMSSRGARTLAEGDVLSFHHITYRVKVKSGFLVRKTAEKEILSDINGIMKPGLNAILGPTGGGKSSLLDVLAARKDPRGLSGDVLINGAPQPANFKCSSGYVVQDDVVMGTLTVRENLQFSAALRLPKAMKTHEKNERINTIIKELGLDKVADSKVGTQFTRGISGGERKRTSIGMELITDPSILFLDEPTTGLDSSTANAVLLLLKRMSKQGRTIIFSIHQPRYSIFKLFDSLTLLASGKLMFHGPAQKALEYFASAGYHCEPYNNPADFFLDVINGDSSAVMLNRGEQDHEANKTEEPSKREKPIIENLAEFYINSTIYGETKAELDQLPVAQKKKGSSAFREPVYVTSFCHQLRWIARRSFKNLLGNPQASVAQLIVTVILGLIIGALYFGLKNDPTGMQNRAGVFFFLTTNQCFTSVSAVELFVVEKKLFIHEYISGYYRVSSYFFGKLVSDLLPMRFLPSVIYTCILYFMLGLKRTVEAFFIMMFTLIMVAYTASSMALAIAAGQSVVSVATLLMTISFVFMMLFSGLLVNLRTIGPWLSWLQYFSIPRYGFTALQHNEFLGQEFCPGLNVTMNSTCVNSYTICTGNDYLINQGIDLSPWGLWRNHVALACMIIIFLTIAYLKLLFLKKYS
Briefly: Observed permeability in MDCK2 cells expressing rat ABCG2 assessed as ABCG2-mediated apical to basolateral transport at 10 uM after 0.5 to 1 hrs by HPLC method. The data set is classed as ADME, cell-based. Conditions: mdck-ii. In short, it runs like this:
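Mock (empty pcDNA3.1) or rat Abcg2/human ABCG2-transfected MDCKII, G418-selected, seeded on 3.0-μm Transwell filters at 1.0×10^6 cells/well, grown 4 days to TEER >200 Ω·cm². Single isomer loaded apical or basolateral in serum-free Opti-MEM I with 0.2 μCi/ml [3H]mannitol, 37°C 5% CO2. Receiver sampled at 0.5 and 1 h. Quantified by HPLC-UV 290 nm. Permeability = initial rate/(area × donor concentration). Efflux ratio = B→A rate / A→B rate. n = 3, mean ± S.D.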

Turning to `COc1ccnc(C[S@@+]([O-])c2nc3cc(OC(F)F)ccc3[nH]2)c1OC`, the Papp was determined as 20.9 uL/hr/cm2.

As for `COc1ccnc(C[S@+]([O-])c2nc3cc(OC(F)F)ccc3[nH]2)c1OC`, the Papp is 30.1 uL/hr/cm2.
